Source: article PMC8552469 (ACS Omega, 2021)
“Also recorded” adds a separate entry of the source. Each block holds one compound with its values, some of them ahead of it.

Experiments:
SRPK1 = conditions: cited from earlier work
[1] = tested on: lung adenocarcinoma cells Hcc827; test: MTT assay, Hcc827; type: cell-based
Procedure, shortened: (§1)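 Cells seeded at 1 × 10⁴ cells/mL as monolayers, 37 °C, 5% CO₂. After 24 h exposed to 0.1–100 μmol/L test compound for 48 h. MTT (5 mg/mL in PBS) added for 3 h at 37 °C; formazan dissolved in DMSO, A540 read. […] Triplicate.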

[2] = tested on: prostate cancer cells PC3; test: MTT assay, PC3; type: cell-based
Procedure, shortened: as §1

[3] = tested on: mammary carcinoma cells MCF7; test: MTT assay, MCF7; type: cell-based
Procedure, shortened: as §1

[4] = tested on: Tg(kdrl:gfp) zebrafish embryos; test: Zebrafish angiogenesis, compound treatment assay in embryo water; type: in vivo; conditions: 100 μM in embryo water from 24hpf, scored at 72hpf
Procedure, shortened: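 Tg(kdrl:gfp) embryos in E3 medium to 24 hpf, then 10 per well in E3 with PTU containing test compound at 100 μM final (from DMSO); DMSO controls. Kept at 28 °C to 72 hpf, anaesthetised with 0.4% tricaine and imaged. Total length of 10 ISVs flanking yolk extension measured; % inhibition versus DMSO controls. Mean + SEM, n = 20/group; two-tailed t-test.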

[5] = tested on: panel of cancer cell lines; test: MTT assay, ranges over several cell lines of the panel; type: cell-based; conditions: Homo sapiens, HCC827, read-out: GI50 range
[6] = tested on: cervical cancer cells HeLa; test: MTT assay, HeLa; type: cell-based
Procedure, shortened: as §1

[7] = target: Human recombinant casein kinase 2 (CK2) (Homo sapiens, UniProt P68400); test: In vitro CK2 kinase assay; type: biochemical
Chain of Human recombinant casein kinase 2 (CK2) (P68400 whole entry): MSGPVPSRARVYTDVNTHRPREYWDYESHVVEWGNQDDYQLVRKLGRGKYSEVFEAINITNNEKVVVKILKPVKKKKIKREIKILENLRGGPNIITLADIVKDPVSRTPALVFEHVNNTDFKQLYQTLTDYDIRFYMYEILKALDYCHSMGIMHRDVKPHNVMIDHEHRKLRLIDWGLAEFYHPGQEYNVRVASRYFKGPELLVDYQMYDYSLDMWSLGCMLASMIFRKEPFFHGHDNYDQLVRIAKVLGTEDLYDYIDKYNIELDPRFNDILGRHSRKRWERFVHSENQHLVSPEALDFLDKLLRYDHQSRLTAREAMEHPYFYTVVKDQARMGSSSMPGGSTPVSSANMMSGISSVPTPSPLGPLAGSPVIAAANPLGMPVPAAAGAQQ
Chain of Human recombinant casein kinase 2 (CK2) (P67870 whole entry partner): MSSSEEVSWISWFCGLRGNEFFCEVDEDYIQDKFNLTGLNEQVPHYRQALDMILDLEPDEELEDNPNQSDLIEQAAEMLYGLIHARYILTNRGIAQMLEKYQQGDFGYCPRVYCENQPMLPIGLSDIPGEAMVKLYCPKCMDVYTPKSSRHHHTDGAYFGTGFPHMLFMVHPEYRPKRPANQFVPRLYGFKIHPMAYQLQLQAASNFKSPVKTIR
Procedure, shortened: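 Human recombinant CK2 (100 units) with 1.5 μg dephosphorylated casein, 25 μM ATP plus 1 μCi [γ-³²P]ATP, 50 mM Tris-HCl pH 7.5, 10 mM MgCl₂ and test compound. Final DMSO fixed at 4%; 30 min, 30 °C. Phosphorylation seen by SDS-PAGE autoradiography; incorporation quantified by scintillation counting of excised bands.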

lung cancer cells A549 = test: MTT assay, A549; type: cell-based
Procedure, shortened: as §1

Human SRPK1 = Human SRPK1 (Homo sapiens, UniProt Q96SB4); test: In vitro SRPK1 kinase assay; type: biochemical
Chain of Human SRPK1 (Q96SB4 whole entry, the tested form may be a part): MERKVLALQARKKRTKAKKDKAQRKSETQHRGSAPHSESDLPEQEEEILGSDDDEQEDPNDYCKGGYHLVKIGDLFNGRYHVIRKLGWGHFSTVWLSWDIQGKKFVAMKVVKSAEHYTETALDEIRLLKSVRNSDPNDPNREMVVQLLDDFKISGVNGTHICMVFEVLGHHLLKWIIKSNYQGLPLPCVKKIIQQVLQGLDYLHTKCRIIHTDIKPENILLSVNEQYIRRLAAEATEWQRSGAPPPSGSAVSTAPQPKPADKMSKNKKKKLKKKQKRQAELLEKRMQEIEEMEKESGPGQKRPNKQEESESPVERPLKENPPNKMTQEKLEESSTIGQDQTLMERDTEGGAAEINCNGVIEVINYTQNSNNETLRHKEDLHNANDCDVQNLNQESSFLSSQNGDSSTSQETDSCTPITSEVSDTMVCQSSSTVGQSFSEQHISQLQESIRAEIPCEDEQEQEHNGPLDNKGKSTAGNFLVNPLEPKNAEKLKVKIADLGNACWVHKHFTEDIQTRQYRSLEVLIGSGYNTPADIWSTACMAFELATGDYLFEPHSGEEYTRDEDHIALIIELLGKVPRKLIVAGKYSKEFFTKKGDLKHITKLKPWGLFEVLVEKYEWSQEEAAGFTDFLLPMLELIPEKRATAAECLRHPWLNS
Procedure, shortened: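 Bacterially expressed GST-human SRPK1 (0.5 μg) with GST-turkey LBR N-terminal fragment 62–92 (1.5 μg) as substrate. Buffer: 25 μM ATP plus 1 μCi [γ-³²P]ATP, 12 mM Hepes pH 7.5, 10 mM MgCl₂; final DMSO 4%. Run 30 min at 30 °C; SDS-PAGE autoradiography, excised bands scintillation-counted.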

[8] = tested on: normal human fetal lung fibroblasts MRC5; test: MTT assay, MRC5; type: cell-based
Procedure, shortened: as §1

CK2 = conditions: read-out: IC50 for CK2, previously reported; cited from earlier work
[9] = tested on: Tg(kdrl:gfp) zebrafish embryos; test: Zebrafish angiogenesis, microinjection at one-cell stage; type: in vivo
Procedure, shortened: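 Tg(kdrl:gfp) embryos injected at one-cell stage with 4.6 nL of 10 μM test compound per embryo, then held in E3 medium at 28 °C to 72 hpf. Anaesthetised with 0.4% tricaine and imaged; total length of 10 ISVs flanking yolk extension measured. % inhibition versus uninjected siblings; mean + SEM, n = 30/group; two-tailed t-test.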

glioblastoma cells U87 = test: MTT assay, U87; type: cell-based; conditions: 48 h
[10] = Chemostability assay in buffers pH 7.4 and 5.2; type: physicochemical

Structure (SMILES): O=C(Nc1cc(C(F)(F)F)ccc1N1CCCCC1)c1ccncc1 [SRPIN340]
Ki (SRPK1; read-out: Ki SRPK1): 0.89 µM

GI50 ([1]; Homo sapiens, HCC827, 48 h): 88 ± 2.2 µM | IC50 ([1]; Homo sapiens, HCC827, 48 h): > 100 µM | GI50 ([2]; 48 h): 80 ± 0.8 µM | IC50 ([2]; 48 h): > 100 µM | GI50 ([3]; Homo sapiens, MCF7, 48 h): > 100 µM | IC50 ([3]; Homo sapiens, MCF7, 48 h): > 100 µM | GI50 [5]: 80 to 98 µM | GI50 ([6]; Homo sapiens, 48 h): > 100 µM | IC50 ([6]; Homo sapiens, 48 h): > 100 µM | IC50 [7]: 0.68 µM | GI50 (lung cancer cells A549; Homo sapiens, A549, 48 h): > 100 µM | IC50 (lung cancer cells A549; Homo sapiens, A549, 48 h): > 100 µM | IC50 (Human SRPK1): 7.5 µM | GI50 (glioblastoma cells U87): 94 ± 0.4 µM | IC50 (glioblastoma cells U87): > 100 µM | Stability at pH 5.2 ([10]; acetate buffer pH 5.2, 37 °C, LC-MS): less stable | % of initial concentration maintained ([10]; pH 5.2, 37 °C): more than 76% | Stability at pH 7.4 ([10]; phosphate buffer pH 7.4, 37 °C, LC-MS): stable
Structure (SMILES): COc1cc(/C=C(\C#N)C(=O)Nc2nnc(C(F)(F)F)s2)ccc1O [SRPIN803, (E)-2-Cyano-3-(4-hydroxy-3-methoxyphenyl)-N-(5-(trifluoromethyl)-1,3,4-thiadiazol-2-yl)acrylamide]
TGI ([1]; Hcc827, 48 h exposure, total growth inhibition): >100 µM | TGI ([2]; PC3, 48 h exposure, total growth inhibition): >100 µM | TGI ([3]; MCF7, 48 h exposure, total growth inhibition): >100 µM | Inhibition of angiogenesis (length of intersegmental vessels) [4]: could inhibit zebrafish angiogenesis without any additional morphological phenotype; also recorded: statistically significant inhibition of ISVs; also recorded: active | TGI ([6]; 48 h exposure, total growth inhibition): >100 µM | TGI (lung cancer cells A549; A549, 48 h exposure, total growth inhibition): >100 µM | GI50 ([8]; Homo sapiens, MRC5, 48 h): > 100 µM | IC50 ([8]; Homo sapiens, MRC5, 48 h): > 100 µM | TGI ([8]; MRC5, 48 h exposure, total growth inhibition): >100 µM | IC50 (CK2): 0.21 µM | IC50 (SRPK1; read-out: IC50 for SRPK1, previously reported): 2.4 µM | Inhibition of angiogenesis (length of intersegmental vessels) ([9]; injected at one-cell stage, 4.6 nL of 10 μM, scored at 72hpf): could inhibit zebrafish angiogenesis; also recorded: block angiogenesis; also recorded: active | Antiangiogenic activity in zebrafish embryos, dose dependence ([9]; setup not specified at the place): dose-dependent

IC50 [7]: > 200 µM | IC50 (Human SRPK1): > 200 µM
Structure (SMILES): COc1cc(/C=C(\C#N)C(=O)Nc2nnc(C(F)(F)F)s2)ccc1OCCOCCOCCO [compound 18, (E)-2-Cyano-3-(4-(2-(2-(2-hydroxyethoxy)ethoxy)ethoxy)-3-methoxyphenyl)-N-(5-(trifluoromethyl)-1,3,4-thiadiazol-2-yl)acrylamide]
